We go through six molecules from ChEMBL document CHEMBL4346672, “Antimicrobial and KPC/AmpC inhibitory activity of functionalized benzosiloxaboroles” (Eur J Med Chem, 2019).

In brackets after ≈: the same amount, converted by molar mass.

Data set [1] in a line: Cytotoxicity against human MRC5 cells assessed as cell viability at 0.5 ug/ml incubated for 72 hrs by MTT assay. Particulars: read-out: Activity. In kind it is cell-based. Put shortly: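 MRC-5 pd30 human fibroblasts grown in MEM with 10% FBS, 2 mM L-glutamine, penicillin/streptomycin and 1% non-essential amino acids at 37 °C, 5% CO2. Exponentially growing cells trypsinized and seeded at 8×10^3 cells/well, then dosed 18 h later with 2-fold dilutions (0.5% DMSO final) for 72 h. MTT (1 mg/ml final) added for 1 h at 37 °C, formazan dissolved in DMSO, OD read at 570 nm. Four replicates, expressed as % viable versus control.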
Background: Formazan colour is commonly taken as a measure of viable cells.

Data set [2] deals with Enterococcus faecium. Kind of data set: Bactericidal activity against Enterococcus faecium ATCC 6057 measured after 18 hrs by CLSI broth dilution method. In kind it is functional. The settings on record: ATCC 6057, 18 h. Put shortly: (§1)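 Strains stored at -80 °C and subcultured twice on tryptic soy agar before testing. Compounds dissolved in DMSO. […] MBC then determined per CLSI recommendations.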
On the technique in general: In broth dilution the organism is exposed to a series of concentrations in liquid medium.

The subject of data set [3] is Pseudomonas aeruginosa. Kind of data set: Inhibition of beta lactamase AmpC in Pseudomonas aeruginosa 700 assessed as potentiation of ceftazidime-induced antibacterial activity by measuring ceftazidime MIC at 16 mg/L incubated for 18 hrs by broth dilution method (reference value: >[…] mg/L).
The test system of data set [4] is Klebsiella pneumoniae ATCC BAA-1705. Kind of data set: Inhibition of beta lactamase KPC in Klebsiella pneumoniae ATCC BAA 1705 assessed as potentiation of meropenem-induced antibacterial activity by measuring diameter of zone inhibition at 0.3 mg incubated for 18 hrs in presence of 10 ug meropenem by CLSI disc diffusion method (Rvb=[…] mm). (In general: Agar diffusion results depend on both activity and mobility in agar.)

Data set [5] deals with Burkholderia cepacia. The data set is described as follows: Bactericidal activity against Burkholderia cepacia ATCC 25416 measured after 18 hrs by CLSI broth dilution method. The data set is classed as functional. Particulars: ATCC 25416, 18 h. A digest of the protocol: as §1
In data set [6] the test system is Bordetella bronchiseptica. The data set is described as follows: Bactericidal activity against Bordetella bronchiseptica ATCC 4617 measured after 18 hrs by CLSI broth dilution method. The data set is classed as functional. The settings on record: ATCC 4617, 18 h. A digest of the protocol: as §1

The MBC is the smallest concentration meeting the test's criterion for killing. High values mean weaker bactericidal potency, low ones greater bactericidal potency. With `C[Si]1(C)OB(O)c2ccc(B(O)O)cc21`, the viability at 72 h, 0.5 ug/ml in data set [1] was 112%. Besides, in data set [2], the MBC is 400 µg/mL (≈ 1800 µM). Further, in data set [3], the MIC came to 32 µg/mL. Further, the inhibition zone (IZ) in data set [4] amounted to 18 mm.
Take `C[Si]1(C)OB(O)c2c(F)c3c(c(F)c21)B(O)OC3`: the MBC turned out to be 100 µg/mL (≈ 371 µM) in data set [5] and 400 µg/mL (≈ 1480 µM) in data set [6]. The MIC in data set [3] is above 64 µg/mL. Besides, the inhibition zone (IZ) in data set [4] is 12 mm.
Consider `C[Si]1(C)OB(O)c2ccc(F)c(F)c21`, for which the viability at 72 h, 0.5 ug/ml in data set [1] was determined as 108%. Also, the MIC in data set [3] is above 64 µg/mL. For the same molecule, the inhibition zone (IZ) in data set [4] turned out to be 14 mm.
Consider `C[Si]1(C)OB(O)c2c(F)c(F)c(F)c(F)c21`, for which the MIC in data set [3] is above 64 µg/mL. For the same molecule, in data set [4], the inhibition zone (IZ) is 13 mm.
On to `C[Si]1(C)OB(O)c2ccc(C(F)(F)F)cc21`, for which, in data set [2], the MBC worked out at 50 µg/mL (≈ 203 µM).
In the case of `C[Si]1(C)OB(O)c2cc3c(c(F)c21)COB3O`, in data set [1], the viability at 72 h, 0.5 ug/ml turned out to be 112%. In addition, the MIC in data set [3] was above 64 µg/mL. In addition, the inhibition zone (IZ) in data set [4] was found to be 12 mm.
